Only some compounds are listed: those with a hit (about 4% of all), similar ones and a draw of the others.
KCC2 mod – KCC2 (human) Cl- transport modulation; Q9H2X9; KCC2 cells, thallium flux FluoZin-2 fluorescence; B-score of Tl+ flux slope (higher = more flux/activation; lower = inhibition) at 10 µM; 190,000 tested, 2.2% active;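 active = thallium flux slope and its plate-corrected score both differing from the plate sample mean at a set confidence after two filtering rounds, in either direction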;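 also: slope of fluorescence scaled to starting intensity during 10 to 20 s after thallium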
MT stabilize HCS – microtubule stabilizers in HeLa cells; HeLa tubulin immunostaining HCS, 24 h; share of cells brighter than vehicle mean+2SD; AID 2205; 200,000 tested, 0.83% active; % tubulin-high responders, % at 10 µM;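 active = plate Z-score above 3 for both tubulin-high and condensed-nucleus cell shares, with cell loss under 80%, at 10 µM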;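 also: anti alpha tubulin signal scored within the nucleus-defined area of each cell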
bCat nuc transl – modulators of beta-catenin nuclear translocation. HeLa beta-catenin nuclear translocation, immunofluorescence imaging. 190,000 tested, 0.3% active. nuclear translocation activity, % at 5 µM;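 active = nuclear translocation activity above 50% at 5 µM, with a well cell count of 50 or more; inconclusive = wells under 50 cells across six images, flagged as toxic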;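 also: per-cell ratio of nuclear to cytoplasmic median beta-catenin stain intensity; plate controls were DMSO negative control for no effect and GSK-3 inhibitor IX positive control for full effect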
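System: Human HeLa cells, endogenous beta-catenin | Compound dosing: 5 µM primary, 0.02–20 µM confirmation | Timing: 24 h compound exposure at 37°C, 5% CO2 | Measured by: Fluorescence imaging of beta-catenin antibody stain plus DAPI | Read-out basis: % activation of per-cell nuclear versus cytoplasmic median beta-catenin signal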
Pf gametocyte – kills late stage P. falciparum gametocytes. P. falciparum stage V gametocytes, ATP luminescence, 24 h. inhibition, % at 10.9 µM. 150,000 tested, 0.065% active. AID 743093;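 active = inhibition above the mean plus 3 SD of compounds within the control limits, set per campaign, cut at about 38% in these data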;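 also: 0% = DMSO wells and 100% = medium only without gametocytes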
WT yeast gro inh – growth inhibition of WT yeast, mitochondrial fusion screen | mitochondrial fusion phenotypic screen, WT strain | inhibition, % at 10 µM | 190,000 tested, 2.1% active | AID 1362; in the data active = inhibition above about 58%; tested in S. cerevisiae
KCC2 sec1 – confirmation of human KCC2 transport modulators; normalised thallium flux (F/F0 slope) at 10 µM; shares compounds with KCC2 mod; AID 1713; 3,700 tested, 15% active; HEK293-KCC2, thallium flux, FluoZin2 fluorescence; active compounds read high;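 active = thallium flux slope above the same plate's solvent-only control mean plus 3 SD; inconclusive = the two replicate wells disagree; inactive = no significant difference from solvent-only control wells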
KCC2 bumet counter – thallium flux despite bumetanide block in KCC2 cells, secondary assay 3 | shares compounds with KCC2 mod | HEK293-KCC2 + bumetanide/ouabain, thallium flux FluoZin2; active compounds read high | normalized thallium flux at 10 µM | 3,700 tested, 49% active;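 active = thallium entry rate above the same plate's blocked-transporter control wells by more than 3 SD; inconclusive = the two repeat wells disagree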;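 also: raw slope of fluorescence over initial fluorescence between 10 and 20 s after thallium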
KCC2 secondary2 – confirmation of human KCC2 transport modulators; shares compounds with KCC2 mod; HEK293-KCC2, thallium flux FluoZin2 fluorescence; actives lie on both sides; F/F0 rise rate, 10–20 s post-thallium; 3,700 tested, 23% active; normalized thallium flux at 10 µM;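 active = thallium flux slope more than 3 SD above or below the plate's solvent-only control mean, mostly below; inconclusive = the two repeat wells disagreed; inactive = no significant shift from solvent-only controls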;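 also: raw slope with 0.1% DMSO as baseline and bumetanide as block control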
HEK293 Tl flux – acts in parental HEK cells, KCC2 counter-screen; HEK293 parental cells, thallium flux FluoZin2, ouabain; baseline-ratio fluorescence slope, 10–20 s after thallium; 3,700 tested, 46% active; thallium flux rate (normalised fluorescence) at 10 µM; shares compounds with KCC2 mod; AID 1716;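 active = thallium flux rate significantly above the same plate's solvent-only control wells, beyond their mean plus 3 SD; inconclusive = the two replicate wells gave conflicting results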
KCC2 ouabain – KCC2 (human) modulation, ouabain retest. raw Tl+ flux slope (below DMSO = inhibition, above = activation) at 10 µM. 3,700 tested, 48% active. shares compounds with KCC2 mod. HEK293-KCC2, thallium flux FluoZin2 fluorescence; bidirectional: low = inhibitor, high = activator;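 active = thallium flux slope beyond 3 SD from same-plate DMSO control mean in most replicates, usually higher, sometimes lower; inconclusive = repeat tests gave conflicting results; inactive = no significant difference from controls in most replicates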;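 also: slope of initial-normalized fluorescence between seconds 10 and 20 after thallium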
HEK293 Tl flux2 – parental HEK flux effect, counter-screen 2; shares compounds with KCC2 mod; thallium flux slope at 10 µM; HEK293 parental, thallium flux FluoZin-2 fluorescence slope; 3,700 tested, 33% active;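 active = thallium flux slope above the same plate's solvent-control mean plus 3 SD in both duplicate wells; inconclusive = duplicate wells that disagreed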;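 also: run without ouabain in cells lacking the KCC2 cotransporter; slope of fluorescence scaled to its starting value between 10 and 20 s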
Starred values were filed as active, the others as inactive; ? = inconclusive; . = no result shown.

SMILES	KCC2 mod	MT stabilize HCS	bCat nuc transl	Pf gametocyte	WT yeast gro inh	KCC2 sec1	KCC2 bumet counter	KCC2 secondary2	HEK293 Tl flux	KCC2 ouabain	HEK293 Tl flux2
O=C1NC2(CCCCCC2)C(=O)N1Cc1ccc([N+](=O)[O-])cc1	0.14	3	0	-5	7	.	.	.	.	.	.
COc1ccc(CN2CCNC(=O)C2CC(=O)NCCCn2cccn2)c(OC)c1 (stereo not given)	0.49	2	-2	5	-3	.	.	.	.	.	.
CN(Cc1cccnc1)Cc1cn(Cc2ccccc2)nc1-c1ccc2c(c1)OCO2	-0.31	1	0	-24	-14	.	.	.	.	.	.
O=C(Nc1nnc(-c2ccco2)o1)c1cccc(Cl)c1	24*	2	-1	10	55	0.019*	0.063*	0.034	0.034*	0.049*	0.015*
O=C(Nc1ccc(Cc2ccncc2)cc1)c1ccc(N2CCOCC2)c([N+](=O)[O-])c1	-5.9*	1	-5	4	-11	0.0089	?	?	0.0074	0.016*	0.01
CCOC(=O)c1ccc(NC2=CC(=O)CC(c3ccco3)C2)cc1 (stereo not given)	1.3	3	-1	-2	8	.	.	.	.	.	.
C[N+]1=C(/C=C/Nc2ccccc2Cl)C(C)(C)c2ccccc21	-2.3	5	0	.	48	.	.	.	.	.	.
CCOC(=O)Cc1csc(NC(=S)NC(=O)c2ccc(Cl)cc2)n1	10*	3	0	-38	-2	0.0075	0.043*	0.042*	0.042*	0.058*	0.02*
CNC(=O)C1CC(=O)N(Cc2ccccc2)C(=Nc2ccc(OC)cc2)S1 (stereo not given)	.	5	-2	.	42	?	0.0045	0.029	0.0075	0.019	0.01
CC12CCC(C/C1=N/NC(=O)Nc1ccccc1)C2(C)C (stereo not given)	0.16	2	0	-24	-3	.	.	.	.	.	.
Cc1ccc(/C=N/NC(=O)c2ccc(Br)o2)s1	5.3*	3	.	11	6	0.0091	0.0092*	0.033	?	0.021	0.012
COc1ccc2nc3oc(C(=O)N4CCN(c5cccc(Cl)c5)CC4)cc3cc2c1	-1.3	3	0	3	18	.	.	.	.	.	.
Cc1ccc(C)c(C(=O)CSc2nc(C)cc(=O)[nH]2)c1	.	.	.	20	.	.	.	.	.	.	.
O=C(N/N=C/c1ccccn1)c1sc2ccccc2c1Cl	153*	.	0	-10	.	0.0091*	0.11*	0.054*	0.1*	0.089*	0.082*
Clc1ccccc1-c1nnc2sc(-c3ccc4c(c3)OCO4)nn12	-2.1	8	2	-9	-10	.	.	.	.	.	.
COc1ccc(CNC(=S)N/N=C(/C)c2ccccc2)cc1	5.7*	.	0	-17	.	0.0071	0.023*	0.034	0.014*	?	0.016*
CCOc1ccc(NC(=S)NNC(=O)c2cc(Br)ccc2Cl)cc1	8.5*	6	0	-9	-15	0.0096	0.041*	0.034	?	0.034*	0.013
O=C(O)CCC(=O)Nc1nc2nccc(-c3ccccc3)n2n1	-0.25	.	2	-15	.	.	.	.	.	.	.
N#CC1=C(S)N=C(N)C(c2nc(-c3ccccc3)cs2)C12CCCCC2 (stereo not given)	-3.9*	1	7	.	-15	0.0094	0.006	0.022*	0.0069	0.016*	0.0097
CCOC(=O)c1cc(-c2csc(Nc3c(C)cc(C)cc3C)n2)on1	0.02	.	-3	-6	.	.	.	.	.	.	.
COCC(O)CSc1nc(C)[nH]c1[N+](=O)[O-] (stereo not given)	-5.2*	2	.	.	-7	0.016	0.0042	0.028	0.0072	0.016	0.0097

Screens: PubChem BioAssay, several laboratories
